From ChEMBL document CHEMBL5303300, “EUbOPEN Chemogenomics Library - Multiplex” (2023)
“And” between values parts separate entries of the source, which are not always exact repeats. Equal values may be shown once.

Tested on: U2OS
Test: Multiplex assay against U2OS
Format: toxicity, cell-based
Settings: human, number of replicates 2
Outline: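 Compound was added to live cells that had been stained at seeding with Hoechst33342, BioTracker Green Microtubule Cytoskeleton Dye, MitoTracker Red and Annexin V Alexa Fluor 680, and imaging followed on a CQ1 microscope at 37°C and 5% CO2. CellPathfinder machine-learning gating divided cells into Hoechst high-intensity objects or normal cells, normal cells into healthy, pyknosed or fragmented nuclei, and pyknosed cells into mitotic or apoptotic. Tubulin, mitochondrial-mass and membrane-permeability phenotypes are per cents of healthy-nucleus cells.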

[1] = 12 h, 1 µM, compound concentration 1 uM
[2] = 12 h, 10 µM, compound concentration 10 uM
[3] = 24 h, 1 µM, compound concentration 1 uM
[4] = 24 h, 10 µM, compound concentration 10 uM
[5] = 48 h, 1 µM, compound concentration 1 uM
[6] = 48 h, 10 µM, compound concentration 10 uM

Cc1c(C(=O)Nc2ccc(N3C[C@@H](C)O[C@@H](C)C3)nc2)cccc1-c1ccc(OC(F)(F)F)cc1 [SONIDEGIB]
Population Apoptotic (%) [1]: 66% and 51%
Population Healthy Nuclei (%) [1]: 60% and 79%
Population Hoechst High Intensity Objects (%) [1]: 0%
Population Membrane Permeable-Phenotype (%) [1]: 4% and 1%
Population Mitochondria Different-Phenotype (%) [1]: 0%
Population Mitotic Cells (%) [1]: 33% and 48%
Population Normal (%) [1]: 100%
Population Pyknosed Nuclei (%) [1]: 7% and 13%
Population Tubulin-Different-Phenotype (%) [1]: 56% and 90%
Population Healthy Nuclei (%) [2]: 61% and 85%
Population Hoechst High Intensity Objects (%) [2]: 0%
Population Membrane Permeable-Phenotype (%) [2]: 0% and 1%
Population Mitochondria Different-Phenotype (%) [2]: 0%
Population Mitotic Cells (%) [2]: 100% and 54%
Population Normal (%) [2]: 100%
Population Pyknosed Nuclei (%) [2]: 11%
Population Tubulin-Different-Phenotype (%) [2]: 57% and 90%
Population Apoptotic (%) [3]: 50% and 66%
Population Healthy Nuclei (%) [3]: 68% and 85%
Population Hoechst High Intensity Objects (%) [3]: 0%
Population Membrane Permeable-Phenotype (%) [3]: 0% and 2%
Population Mitochondria Different-Phenotype (%) [3]: 0%
Population Mitotic Cells (%) [3]: 50% and 33%
Population Normal (%) [3]: 100% and 99%
Population Pyknosed Nuclei (%) [3]: 4% and 9%
Population Tubulin-Different-Phenotype (%) [3]: 64% and 88%
Population Apoptotic (%) [4]: 50% and 63%
Population Healthy Nuclei (%) [4]: 61% and 90%
Population Hoechst High Intensity Objects (%) [4]: 0%
Population Membrane Permeable-Phenotype (%) [4]: 4% and 1%
Population Mitochondria Different-Phenotype (%) [4]: 0%
Population Mitotic Cells (%) [4]: 50% and 36%
Population Normal (%) [4]: 100%
Population Pyknosed Nuclei (%) [4]: 10% and 7%
Population Tubulin-Different-Phenotype (%) [4]: 75% and 90%
Population Apoptotic (%) [5]: 33% and 54%
Population Healthy Nuclei (%) [5]: 60% and 89%
Population Hoechst High Intensity Objects (%) [5]: 0%
Population Membrane Permeable-Phenotype (%) [5]: 6% and 1%
Population Mitochondria Different-Phenotype (%) [5]: 0%
Population Mitotic Cells (%) [5]: 66% and 45%
Population Normal (%) [5]: 100%
Population Pyknosed Nuclei (%) [5]: 5% and 7%
Population Tubulin-Different-Phenotype (%) [5]: 70% and 89%
Population Apoptotic (%) [6]: 42% and 46%
Population Healthy Nuclei (%) [6]: 71% and 91%
Population Hoechst High Intensity Objects (%) [6]: 0%
Population Membrane Permeable-Phenotype (%) [6]: 0% and 1%
Population Mitochondria Different-Phenotype (%) [6]: 0%
Population Mitotic Cells (%) [6]: 57% and 53%
Population Normal (%) [6]: 100%
Population Pyknosed Nuclei (%) [6]: 8% and 6%
Population Tubulin-Different-Phenotype (%) [6]: 74% and 89%

CN[C@@H]1C[C@H]2O[C@@](C)([C@@H]1OC)n1c3ccccc3c3c4c(c5c6ccccc6n2c5c31)C(=O)NC4 [STAUROSPORINE]
Population Apoptotic (%) [2]: 40% and 72% and 59% and 58%
Population Fragmented Nuclei (%) [2]: 50% and 34% and 30%
Population Hoechst High Intensity Objects (%) [2]: 3% and 0%
Population Membrane Permeable-Phenotype (%) [2]: 66% and 53% and 62% and 43%
Population Mitochondria Different-Phenotype (%) [2]: 66% and 53% and 51% and 68%
Population Mitotic Cells (%) [2]: 41% [middle of 4 runs]
Population Normal (%) [2]: 96% and 100%
Population Pyknosed Nuclei (%) [2]: 38% and 46% and 61% and 63%
Population Tubulin-Different-Phenotype (%) [2]: 73% [middle of 4 runs]
Population Apoptotic (%) [4]: 70% and 85% and 89%
Population Fragmented Nuclei (%) [4]: 45% and 26% and 27% and 40%
Population Healthy Nuclei (%) [4]: 5% and 3% and 4% and 8%
Population Hoechst High Intensity Objects (%) [4]: 0% and 1%
Population Mitochondria Different-Phenotype (%) [4]: 100% and 57% and 75% and 80%
Population Mitotic Cells (%) [4]: 30% and 14% and 10%
Population Normal (%) [4]: 100% and 98%
Population Pyknosed Nuclei (%) [4]: 50% and 70% and 68%
Population Tubulin-Different-Phenotype (%) [4]: 100% and 85% and 40%
Population Apoptotic (%) [6]: 86% and 87% and 88% and 91%
Population Healthy Nuclei (%) [6]: 6% and 5% and 4%
Population Hoechst High Intensity Objects (%) [6]: 0%
Population Membrane Permeable-Phenotype (%) [6]: 100% and 90% and 85%
Population Mitochondria Different-Phenotype (%) [6]: 100% and 60% and 71%
Population Mitotic Cells (%) [6]: 13% and 12% and 8%
Population Normal (%) [6]: 100%
Population Pyknosed Nuclei (%) [6]: 60% and 50% and 80% and 73%
Population Tubulin-Different-Phenotype (%) [6]: 100% and 85%

Cc1ccc2c(c1CCC(=O)O)CC[C@@H](NS(=O)(=O)c1ccc(Cl)cc1)C2 [TERUTROBAN]
Population Apoptotic (%) [1]: 44% and 33%
Population Healthy Nuclei (%) [1]: 83% and 55%
Population Hoechst High Intensity Objects (%) [1]: 0%
Population Membrane Permeable-Phenotype (%) [1]: 1% and 0%
Population Mitochondria Different-Phenotype (%) [1]: 1% and 0%
Population Mitotic Cells (%) [1]: 56% and 66%
Population Normal (%) [1]: 100%
Population Pyknosed Nuclei (%) [1]: 11% and 7%
Population Tubulin-Different-Phenotype (%) [1]: 92% and 47%
Population Apoptotic (%) [2]: 44% and 50%
Population Fragmented Nuclei (%) [2]: 8% and 2%
Population Healthy Nuclei (%) [2]: 76% and 86%
Population Hoechst High Intensity Objects (%) [2]: 0%
Population Membrane Permeable-Phenotype (%) [2]: 4% and 2%
Population Mitochondria Different-Phenotype (%) [2]: 2% and 0%
Population Mitotic Cells (%) [2]: 55% and 50%
Population Normal (%) [2]: 100%
Population Pyknosed Nuclei (%) [2]: 15% and 10%
Population Tubulin-Different-Phenotype (%) [2]: 73% and 87%
Population Apoptotic (%) [3]: 50% and 61%
Population Healthy Nuclei (%) [3]: 61% and 87%
Population Hoechst High Intensity Objects (%) [3]: 0%
Population Membrane Permeable-Phenotype (%) [3]: 0% and 1%
Population Mitochondria Different-Phenotype (%) [3]: 0%
Population Mitotic Cells (%) [3]: 50% and 38%
Population Normal (%) [3]: 100%
Population Pyknosed Nuclei (%) [3]: 5% and 8%
Population Tubulin-Different-Phenotype (%) [3]: 66% and 92%
Population Apoptotic (%) [4]: 66% and 62%
Population Fragmented Nuclei (%) [4]: 9% and 2%
Population Healthy Nuclei (%) [4]: 81% and 87%
Population Hoechst High Intensity Objects (%) [4]: 0%
Population Membrane Permeable-Phenotype (%) [4]: 5% and 0%
Population Mitochondria Different-Phenotype (%) [4]: 3% and 0%
Population Mitotic Cells (%) [4]: 33% and 37%
Population Normal (%) [4]: 100%
Population Pyknosed Nuclei (%) [4]: 8% and 10%
Population Tubulin-Different-Phenotype (%) [4]: 75% and 92%
Population Apoptotic (%) [5]: 37% and 58%
Population Healthy Nuclei (%) [5]: 66% and 91%
Population Hoechst High Intensity Objects (%) [5]: 0%
Population Membrane Permeable-Phenotype (%) [5]: 2%
Population Mitochondria Different-Phenotype (%) [5]: 0%
Population Mitotic Cells (%) [5]: 62% and 41%
Population Normal (%) [5]: 100%
Population Pyknosed Nuclei (%) [5]: 11% and 5%
Population Tubulin-Different-Phenotype (%) [5]: 73% and 94%
Population Apoptotic (%) [6]: 25% and 57%
Population Fragmented Nuclei (%) [6]: 3% and 1%
Population Healthy Nuclei (%) [6]: 85% and 91%
Population Hoechst High Intensity Objects (%) [6]: 0%
Population Membrane Permeable-Phenotype (%) [6]: 4% and 1%
Population Mitochondria Different-Phenotype (%) [6]: 4% and 0%
Population Mitotic Cells (%) [6]: 75% and 42%
Population Normal (%) [6]: 100%
Population Pyknosed Nuclei (%) [6]: 10% and 6%
Population Tubulin-Different-Phenotype (%) [6]: 72% and 93%
